Assay results as given in ChEMBL document CHEMBL2440094, “Thiazolidinone-peptide hybrids as dengue virus protease inhibitors with antiviral activity in cell culture” (J Med Chem, 2013).
Active and inactive are the calls of the source. The rule behind the calls is not given here. Square brackets hold non-standard residues; d marks the D form. Peptide text beside a SMILES is read from it. * marks the point of attachment. Nle = CCCC[C@H](N)C(=O)O; Bz = O=C(c1ccccc1)*

What was measured:
[1] = biological target: Prothrombin (Homo sapiens) (UniProt P00734); test: Inhibition of thrombin (unknown origin) using Boc-Val-Pro-Arg-AMC as substrate at 25 uM after 10 mins by continuous fluorimetric assay
Procedure, shortened: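 Thrombin (10 nM) preincubated 15 min with inhibitor (25 μM final) in 50 mM Tris-HCl pH 7.5, 150 mM NaCl, 0.05% Tween 20. Boc-Val-Pro-Arg-AMC then added to 50 μM (Km 16 μM). Fluorescence (ex 355 nm, em 460 nm) followed for 10 min as slope. Triplicate; percent inhibition versus no-inhibitor control.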

West Nile virus = test: Inhibition of West Nile virus NS2B-NS3 protease expressed in Escherichia coli BL 21 (DE3) using Abz-Gly-Leu-Lys-Arg-Gly-Gly-3-(NO2)Tyr as substrate at 50 uM after 15 mins
Dengue virus [2] = test: Inhibition of Dengue virus NS2B-NS3 protease expressed in Escherichia coli BL 21 (DE3) using Abz-Nle-Lys-Arg-Arg-Ser-3-(NO2)Tyr as substrate at 50 uM after 15 mins
Huh-7 = test: Cytotoxicity against human HuH7 cells at <50 uM after 48 hrs by firefly reporter assay; format: cell-based; settings: huh-7, 48 h
Procedure, shortened: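 Uninfected Huh-7 cells stably expressing firefly luciferase, seeded 5000/well and incubated overnight at 37 °C. Compound added at 1.56–50 μM, plus 100, 200 and 400 μM, then incubated as for infected cells (further 48 h after the 4 h point). Firefly luminescence read with 70 μM luciferin and 2 mM ATP. Mean of three wells as percent of DMSO control.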

dengue virus type 2 [3] = test: Antiviral activity against Dengue virus 2 infected in human Huh-7 cells assessed as inhibition of viral replication after 48 hrs by luciferase reporter gene assay; format: functional, organism-based; settings: Huh-7, 48 h
Procedure, shortened: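 Huh-7 cells seeded 5000/well, incubated overnight at 37 °C, then given compound (1.56–50 μM final, 2-fold series in DMEM with 10% FCS). Dengue 2 renilla luciferase reporter virus (MOI 10) added 4 h later. After 48 h at 37 °C, cells lysed and renilla luminescence read with coelenterazine. At least four wells per concentration, expressed relative to DMSO control. EC50 by nonlinear regression.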

[4] = Permeability of the compound by PAMPA; format: ADME; settings: read-out: permeability
Procedure, shortened: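 PAMPA with precoated trilayer lipid/oil/lipid membranes, donor wells holding 200 μM compound in PBS pH 7.4 (2% DMSO final), in triplicate. Incubated 5 h at room temperature. Donor and acceptor concentrations determined by UV plate reader or HPLC-UV against calibration curves. Pe and mass retention R calculated.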

Dengue virus [5] = test: Competitive inhibition of Dengue virus NS2B-NS3 protease expressed in Escherichia coli BL 21 (DE3) using Abz-Nle-Lys-Arg-Arg-Ser-3-(NO2)Tyr as substrate by Cornish-Bowden plot analysis
Procedure, shortened: (§1)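 DEN2 NS2B–NS3 FRET assay run at inhibitor 0–6 μM (prior-series compounds 5–50 μM) and substrate 50, 100, 150 and 200 μM, in triplicate, with inner-filter correction. Ki from Dixon plots (1/v vs [I]) and Ki′ from Cornish-Bowden plots (S/v vs [I]). Inhibition mode assigned from these plots.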

[6] = Inhibition of Dengue virus NS2B-NS3 protease expressed in Escherichia coli BL 21 (DE3) using Abz-Nle-Lys-Arg-Arg-Ser-3-(NO2)Tyr as substrate assessed as enzyme-inhibitor complex by Cornish-Bowden plot analysis; settings: in the assay text read “Dixon plot” for “Cornish-Bowden plot”; procedure, shortened: as §1
[7] = Inhibition of Dengue virus NS2B-NS3 protease expressed in Escherichia coli BL 21 (DE3) using Abz-Nle-Lys-Arg-Arg-Ser-3-(NO2)Tyr as substrate after 15 mins
[8] = Inhibition of Dengue virus NS2B-NS3 protease expressed in Escherichia coli BL 21 (DE3) using Abz-Nle-Lys-Arg-Arg-Ser-3-(NO2)Tyr as substrate assessed as enzyme-substrate-inhibitor complex by Cornish-Bowden plot analysis; procedure, shortened: as §1
dengue virus type 2 [9] = test: Antiviral activity against Dengue virus 2 infected in human Huh-7 cells assessed as inhibition of virus-induced plaque formation at 50 uM after 48; format: functional, organism-based
Procedure, shortened: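 Huh-7 cells seeded in 12-well plates and pretreated with compound (50 μM) for 4 h. Infected for 1 h with dengue reporter virus (MOI 5) in the presence of compound, then medium replaced with compound-containing DMEM. Supernatant harvested at 48 h and filtered. Titer determined by plaque assay on Vero cells. Mean ± SD of three independent experiments.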

Row | SMILES | inhibition [1] | inhibition (West Nile virus) [%] | inhibition (Dengue virus [2]) [%] | Activity (Huh-7) | EC50 (dengue virus type 2 [3]) [µM] | Papp [4] [×10⁻⁶ cm/s] | inhibition (Dengue virus [5]) | Ki [6] [µM] | IC50 [7] [µM] | Ki [8] [µM] | inhibition (dengue virus type 2 [9])
1 | CCCC[C@H](NC(=O)[C@H](CCCCN)NC(=O)[C@H](CCCNC(=N)N)NC(=O)c1ccc(/C=C2\SC(=O)N(C)C2=O)cc1)C(N)=O | 9.2% | 38.1 | 91.1 | Non-toxic |  |  |  |  |  |  | 
2 | C=CCN1C(=O)/C(=C/c2ccc(C(=O)N[C@@H](CCCNC(=N)N)C(=O)N[C@@H](CCCCN)C(=O)N[C@@H](CCCC)C(N)=O)cc2)SC1=S | inactive | 54.6 | 96 | Non-toxic | 31.3 | 0.42 |  |  |  |  | 
3 | CCCC[C@H](NC(=O)[C@H](CCCCN)NC(=O)[C@H](CCCNC(=N)N)NC(=O)c1cccs1)C(N)=O | inactive | 14.7 | 71.1 | Non-toxic |  |  | Active | 14.5 | 14.1 | > 50 | inactive
4 | CCCC[C@H](NC(=O)[C@H](CCCCN)NC(=O)[C@H](CCCNC(=N)N)NC(=O)c1ccccc1)C(N)=O (Bz-Arg-Lys-[Nle]-NH2) | 5.5% | 7.7 | 68.1 | Non-toxic |  |  | Active | 11.2 | 13.3 | > 50 | 
5 | CCCC[C@H](NC(=O)[C@H](CCCCN)NC(=O)[C@H](CCCNC(=N)N)NC(=O)c1ccc(/C=C2\SC(=O)N(CCCC)C2=O)cc1)C(N)=O | 18.4% | 52.4 | 100 |  | > 50 | 1.18 | Active | 3.4 | 3.5 | > 10 | 
6 | CCCC[C@H](NC(=O)[C@H](CCCCN)NC(=O)[C@H](CCCNC(=N)N)NC(=O)c1ccc(/C=C2\SC(=S)N(c3ccc(Cl)cc3)C2=O)cc1)C(N)=O | 11.1% | 53.6 | 96.7 |  | 35.7 | 1.02 |  |  |  |  | 
7 | CCCC[C@H](NC(=O)[C@H](CCCCN)NC(=O)[C@H](CCCNC(=N)N)NC(=O)c1ccc(/C=C2\SC(=S)N(c3ccc(OC)cc3)C2=O)cc1)C(N)=O | 8.5% | 42.9 | 92.5 |  | 42.5 | 0.59 |  |  |  |  | 
8 | CCCC[C@H](NC(=O)[C@H](CCCCN)NC(=O)[C@H](CCCNC(=N)N)NC(=O)/C=C1\SC(=S)N(Cc2ccc(OC)cc2)C1=O)C(N)=O | 24.7% | 15.3 | 40.9 | Non-toxic | 26 |  |  |  |  |  | 
9 | CCCC[C@H](NC(=O)[C@H](CCCCN)NC(=O)[C@H](CCCNC(=N)N)NC(=O)c1ccc(/C=C2\SC(=S)NC2=O)cc1)C(N)=O | 13.9% | 48.7 | 87.1 | Non-toxic | > 50 |  |  |  |  |  | 
10 | CCCC[C@H](NC(=O)[C@H](CCCCN)NC(=O)[C@H](CCCNC(=N)N)NC(=O)c1ccc(/C=C/C(N)=O)cc1)C(N)=O | inactive | 15.6 | 84.6 | Non-toxic |  |  | Active | 8.2 | 6.4 | > 50 | 
11 | CCCC[C@H](NC(=O)[C@H](CCCCN)NC(=O)[C@H](CCCNC(=N)N)NC(=O)c1ccc(/C=C2\SC(=O)N(Cc3ccc(C)cc3)C2=O)cc1)C(N)=O | 9.3% | 66.7 | 97.6 |  |  |  | Active | 3.1 | 4.8 | > 10 | 
12 | CCCC[C@H](NC(=O)[C@H](CCCCN)NC(=O)[C@H](CCCNC(=N)N)NC(=O)c1ccc(/C=C2\SC(=S)N(C)C2=O)cc1)C(N)=O | 14.8% | 35 | 89 | Non-toxic | > 50 |  |  |  |  |  | 
13 | CCCC[C@H](NC(=O)[C@H](CCCCN)NC(=O)[C@H](CCCNC(=N)N)NC(=O)c1ccc(/C=C2\SC(=O)N(C3CCCCC3)C2=O)cc1)C(N)=O | 9.1% | 51.1 | 98.4 |  |  | 1.69 | Active | 2.3 | 3.4 | > 10 | 
14 | CCCC[C@H](NC(=O)[C@H](CCCCN)NC(=O)[C@H](CCCNC(=N)N)NC(=O)c1ccc(/C=C2\SC(=S)N(C3CCCC3)C2=O)cc1)C(N)=O | inactive | 97.7 | 99.8 |  | 30.3 | 2.31 | Active | 3.6 | 6.1 | > 10 | 
15 | CCCC[C@H](NC(=O)[C@H](CCCN)NC(=O)[C@H](CCCNC(=N)N)NC(=O)c1ccc(/C=C2\SC(=O)N(Cc3ccccc3)C2=O)cc1)C(N)=O | 14.3% | 45 | 74.5 | Non-toxic | 26.8 |  |  |  |  |  | inactive
16 | CCCC[C@H](NC(=O)[C@H](CCCCN)NC(=O)[C@H](CCCNC(=N)N)NC(=O)c1ccc(/C=C2\SC(=O)NC2=O)cc1)C(N)=O | 14.5% | 27 | 84.4 | Non-toxic | > 50 |  |  |  |  |  | 
17 | CCCC[C@H](NC(=O)[C@H](CCCCN)NC(=O)[C@H](CCCNC(=N)N)NC(=O)c1ccc(/C=C2\SC(=S)N(CCCC)C2=O)cc1)C(N)=O | 11.3% | 64.7 | 97.3 |  | 35.5 | 1.61 | Active | 4.7 | 6.2 | > 10 | 
18 | CCCC[C@H](NC(=O)[C@H](CCCCN)NC(=O)[C@H](CCCNC(=N)N)NC(=O)/C=C/c1ccccc1)C(N)=O | inactive | 13.8 | 82.9 | Non-toxic |  | 1.26 | Active | 6.9 | 10.5 | > 50 | 
19 | CCCC[C@H](NC(=O)[C@H](CCCCN)NC(=O)[C@H](CCCNC(=N)N)NC(=O)c1ccc(/C=C2\SC(=O)N(Cc3ccc(OC)cc3)C2=O)cc1)C(N)=O | 12.3% | 47.2 | 97 |  |  |  | Active | 2.2 | 3.3 | > 10 | 
20 | CCCC[C@H](NC(=O)[C@H](CCCCN)NC(=O)[C@H](CCCNC(=N)N)NC(=O)c1cccc(/C=C2\SC(=O)N(C3CCCC3)C2=O)c1)C(N)=O | 13% | 52.9 | 92.4 |  | 53.8 | 1.9 |  |  |  |  | 
21 | CCCC[C@H](NC(=O)[C@H](CCCCN)NC(=O)[C@H](CCCNC(=N)N)NC(=O)c1ccc(/C=C2\SC(=O)N(CCOC(C)=O)C2=O)cc1)C(N)=O | 16.8% | 41.4 | 97.6 |  |  |  | Active | 3.6 | 4.8 | > 10 | 
22 | CCCC[C@H](NC(=O)[C@H](CCCCN)NC(=O)[C@H](CCCNC(=N)N)NC(=O)c1ccc(/C=C(\C#N)C(=O)NC2CC2)cc1)C(N)=O | 13.4% | 28 | 88.5 | Non-toxic |  | 1.11 | Active | 4 | 5.3 | > 50 | inactive
